Measurements pooled from the literature.
Lines come from different studies, so protocols differ.
HTR2A: 5-hydroxytryptamine receptor 2A (HTR2A, Homo sapiens, UniProt P28223)
SLC18A3: Vesicular acetylcholine transporter (SLC18A3, Homo sapiens, UniProt Q16572)
SIGMAR1: Sigma non-opioid intracellular receptor 1 (SIGMAR1, Homo sapiens, UniProt Q99720)
OPRK1: Kappa-type opioid receptor (OPRK1, Homo sapiens, UniProt P41145)
BMX: Cytoplasmic tyrosine-protein kinase BMX (BMX, Homo sapiens, UniProt P51813)

`N[C@@H](C[C@]1(C(=O)O)C[C@H]2OC[C@@H](O)[C@@H](O)[C@H]2O1)C(=O)O` gave a Ki of 895 nM (Glutamate receptor ionotropic, kainate 2 (Grik2, Rattus norvegicus, UniProt P42260, Y443F); ligand displacement; radioligand).
For `CNC(=O)[C@H]1[Se][C@@H](n2cnc3c(NCc4cccc(Cl)c4)nc(Cl)nc32)[C@H](O)[C@@H]1O`, the Ki was about 200 nM (Adenosine receptor A2a (ADORA2A, Homo sapiens, UniProt P29274); ligand displacement; radioligand; cell membranes).
`Fc1ccc2c(C3CCCNC3)noc2c1` (racemic) gave a Ki of 284 nM (HTR2A; ligand displacement; radioligand; cell membranes).
`CCCN1CCC[C@@H]2Cc3n[nH]cc3C[C@H]21` gave a Ki of over 1000 nM (SLC18A3; ligand displacement; radioligand).
`CCOC(=O)C(CC)(CCCSC)NC(=O)c1ccc(C2CC2)c(Cc2ccc(F)cc2)n1` (stereo not shown) has a Ki of 8.5 nM (Cannabinoid receptor 1 (CNR1, Homo sapiens, UniProt P21554); ligand displacement; radioligand; cell membranes).
For `O=C(c1ccc(F)cc1)C1CCN(C2Cc3c(cccc3OCCF)CC2O)CC1` (single isomer, unassigned; (-)), the Ki was 6.98 nM (SLC18A3; ligand displacement; radioligand).
For `CN1CCN(CCc2ccc(Cl)c(Cl)c2)CC1`, the Ki was 9.48 nM (SIGMAR1; ligand displacement; radioligand).
`Cc1cc(O)cc(C)c1C[C@H](N)C(=O)N1CCc2ccc(Cc3cccc(N)c3)cc2C1` gave a Ki of 28 nM (OPRK1; ligand displacement; radioligand; cell membranes).
For `CCCC[C@@H](NC(=O)[C@@H](N)Cc1c(C)cc(O)cc1C)C(=O)NCC(=O)N[C@@H](Cc1ccc(F)cc1)C(=O)N(C)CCC[C@@]1(c2ccc(F)cc2)OCc2cc(C#N)ccc21`, the Ki was 3 nM (OPRK1; cell-free assay).
The Ki of `O=C(CN1CCC(CN2Cc3ccccc3C2=O)CC1)c1ccc(F)cc1` is reported as 1740 nM (SIGMAR1; ligand displacement; radioligand).
`Cc1cccc(Cc2ccc3c(c2)CN(C(=O)[C@@H](N)Cc2c(C)cc(O)cc2C)CC3)c1` has a Ki of 2.7 nM (OPRK1; ligand displacement; radioligand; cell membranes).
The Ki of `OCCOCCN1CCN(C(c2ccccc2)c2ccc(Cl)cc2)CC1` (stereo not shown) is reported as 437 nM (SIGMAR1; ligand displacement; radioligand).
`Cc1nc2n(c(=O)c1CCN(C)CCc1c[nH]c3ccccc13)CCCC2` has a Ki of 237 nM (HTR2A; ligand displacement; radioligand; cell membranes).
For `COc1cc2c(cc1OC)CN(CCc1ccc(NC(=O)c3cccc4c(=O)c5cccc(OC)c5[nH]c34)cc1)CC2`, the Ki was over 10000 nM (SIGMAR1; ligand displacement; radioligand).
`Cn1cc(-c2cccc(N3CCc4c(sc5c4CC(C)(C)C5)C3=O)c2CO)cc(Nc2ccncn2)c1=O` has a Ki of over 3330 nM (BMX; enzyme activity; inhibitor; FRET).
`CN(C)CCCC1(c2ccc(F)cc2)OCc2cc(C#N)ccc21` (stereo not shown) gave a Ki of 182 nM (SIGMAR1; ligand displacement; radioligand).
The Ki of `Cn1cc(-c2cc(F)cc(N3CCn4c(cc5c4CCCC5)C3=O)c2CO)cc(Nc2ccc(N3CCN(C4COC4)CC3)cn2)c1=O` is reported as 83.2 nM (BMX; enzyme activity; inhibitor; FRET).
`CN(CCCN1c2ccccc2CCc2ccccc21)CC(=O)c1ccc(Cl)cc1` gave a Ki of 7090 nM (SIGMAR1; ligand displacement; radioligand).
With `[C-]#[O+]` the Ki was 5400 nM (cooS2 (Carboxydothermus hydrogenoformans, UniProt Q9F8A8); enzyme activity; inhibitor).
